ANO1 activ – activators or potentiators of mouse TMEM16A chloride channel | HEK293 TMEM16A/YFP-H148Q/I152L, iodide quench fluorescence; stronger effect = lower value | B-score at 10 µM | actives 0.3% (n = 340,000) | AID 623877;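 active = fluorescence-ratio B-score plate-corrected deviation score at least 3 library SD below zero, with starting fluorescence score within 5 deviations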;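 note: channel opened by trigger with iodide after compound preincubation; score built on the fluorescence ratio of max minus min over baseline; more negative score means more quench and so TMEM16A activation or potentiation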
MC4R antagonist – antagonists of human melanocortin 4 receptor (MC4R); P32245; MC4R-expressing cells, MTII-stimulated cAMP, LANCE TR-FRET; inhibition, % at 6.5 µM; actives 0.48% (n = 360,000);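 active = inhibition above its plate's cutoff, the mean of tested wells on that plate plus 3 SD, cut at about 29% in these data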
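Material – human MC4R-expressing U2OS cells · Repeats – no replicates · Detection – TR-FRET with Eu-cAMP and labeled anti-cAMP, 671 nm · Times – compound 30 min, challenge 1 h, detection 1 h · Compound – single nominal compound dose of 6.5 µM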
beta cell repl – induces beta-cell replication in MIN6 cells; MIN6 cells proliferation, ATPlite luminescence, 48 h; cells starved in 0.2% serum; 100% = growth in 10% serum; proliferation, % at 10 µM; actives 0.29% (n = 330,000);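 active = compounds whose signal lies at least 3.5 SD above the mean of all wells on their plate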
MC4R ag barr – human MC4R agonism via beta-arrestin | P32245 | U2OS MC4R beta-arrestin complementation, luminescence; percent of melanotan II response, DMSO zero | activation, % at 8.9 µM | actives 0.98% (n = 360,000) | AID 540308;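 active = activation above a per-plate cutoff, the mean activation of sample wells on that plate plus 3 SD, cut at about 8% in these data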
TMEM16A inh – mouse TMEM16A channel inhibition, primary screen; HEK293 TMEM16A/YFP iodide influx fluorescence, ionomycin; normalized B-score (activity score, 25-100; higher = stronger inhibition) at 10 µM; actives 1.2% (n = 310,000); AID 588511;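 active = ratio plate-corrected score three or more library SD toward inhibition, starting fluorescence score within five deviations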;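 note: score derived from kinetic fluorescence span divided by baseline fluorescence per well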
HTR2A ag – activates the mouse 5-HT2A serotonin receptor; P35363; CHO-K1 mHTR2A beta-arrestin complementation, luminescence; percent of 30 µM serotonin response; activation, % at 7.6 µM; actives 0.66% (n = 360,000); AID 624169;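 active = activation above a run cutoff, the mean activation of all tested compounds plus 3 SD, cut at about 14% in these data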
Target sequence (P35363 whole entry, looked up): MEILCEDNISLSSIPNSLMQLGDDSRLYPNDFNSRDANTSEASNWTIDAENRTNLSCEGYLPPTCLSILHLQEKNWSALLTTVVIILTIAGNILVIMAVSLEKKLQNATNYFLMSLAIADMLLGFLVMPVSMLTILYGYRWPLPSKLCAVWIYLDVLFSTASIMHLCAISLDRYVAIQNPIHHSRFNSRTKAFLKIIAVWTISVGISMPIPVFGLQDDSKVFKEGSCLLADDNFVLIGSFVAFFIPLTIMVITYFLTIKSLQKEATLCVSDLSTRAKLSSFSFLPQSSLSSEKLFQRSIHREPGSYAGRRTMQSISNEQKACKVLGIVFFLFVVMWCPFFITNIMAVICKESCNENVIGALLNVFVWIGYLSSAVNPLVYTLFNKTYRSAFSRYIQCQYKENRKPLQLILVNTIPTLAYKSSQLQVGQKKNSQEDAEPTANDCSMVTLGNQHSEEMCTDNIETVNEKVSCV
MOR ag counter – OPRM1 agonism in mouse HTR2A counterscreen | activation, % at 9.3 µM | U2OS OPRM1 beta-arrestin PathHunter, luminescence; DMSO 0%, DAMGO 9.3 µM 100% | actives 5.3% (n = 2,300) | AID 624380 | shares compounds with HTR2A ag;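 active = mean activation above the mean of DMSO-only wells plus 3 SD, cut at about 0.5% in these data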
m5-HT2A ag conf – confirmation of mouse HTR2A serotonin receptor agonists; shares compounds with HTR2A ag; CHO-K1 PathHunter beta-arrestin recruitment, luminescence; DMSO 0%, 30 µM serotonin 100%; activation, % at 7.6 µM; actives 19% (n = 2,300);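 active = mean activation across triplicates above the hit threshold derived in the original primary screen, cut at about 15% in these data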
Of the large screens only hits and unclear results are named; the others gave an inactive call (follow-up assays come after a bar, where shown). Sampled rows, rich in hits. Any-hit rate of the full collection: about 3.4%.

CN(CC(=O)Nc1cccc(S(=O)(=O)N2CCCC2)c1)CC(=O)Nc1ccc(F)c(F)c1F	none (no result: beta cell repl, TMEM16A inh)
Cc1ccc(S(=O)(=O)NC(=O)Nc2cccc(S(=O)(=O)N(C)C)c2)cc1	HTR2A ag 17 (no result: TMEM16A inh) | MOR ag counter inactive | m5-HT2A ag conf inactive
COc1cc(OC)cc(OC(=O)C2CCN(C3=NS(=O)(=O)c4ccccc43)CC2)c1	none (no result: TMEM16A inh)
COc1ccccc1-c1ccc(SCc2ccc([N+](=O)[O-])cc2)nn1	none
O=C(O)c1cc(-c2c[nH]c3ccccc23)nc2ccc3ccccc3c12	none
Cc1ccccc1-n1ncc2c1CC(C)(C)CC2NC(=O)C1=CC(=O)CC(C)(C)O1 (centres undefined)	HTR2A ag 32 | MOR ag counter inactive | m5-HT2A ag conf inactive
O=C(CSc1nc2ccc(Nc3nc(N4CCOCC4)nc(N4CCOCC4)n3)cc2s1)N1CCOCC1	HTR2A ag 14.5 | MOR ag counter inactive | m5-HT2A ag conf inactive
C=C(C)c1cccc(C(C)(C)NC(=O)Nc2ccc(OC)nc2)c1	HTR2A ag 45 | MOR ag counter inactive | m5-HT2A ag conf 16
CCCc1ccc(C(=O)CN2C(=O)C(=O)N(C3CCCC3)C2=O)cc1	HTR2A ag 18 (no result: TMEM16A inh) | MOR ag counter 1.3 | m5-HT2A ag conf inactive
Oc1ccc(/C=N/n2c(-c3ccco3)csc2=Nc2cccnc2)c(O)c1	none
COc1cccc(-c2cc3nc(C)c(C)c(N4CCN(C(=O)c5ccoc5)CC4)n3n2)c1	none (no result: ANO1 activ, beta cell repl, TMEM16A inh)
Cc1nc2ccccc2c(=O)n1-c1ccc(NS(=O)(=O)c2ccccc2)cc1	HTR2A ag 15 | MOR ag counter inactive | m5-HT2A ag conf inactive
C[C@@H]1CN([C@@H](C)CO)C(=O)CCCn2nncc2CO[C@@H]1CN(C)S(=O)(=O)c1cccc(C#N)c1	none (no result: ANO1 activ, beta cell repl, TMEM16A inh)
O=C(N/N=C(\c1ccccc1)c1cccnc1)c1cc(O)ccc1O	none (no result: ANO1 activ, MC4R antagonist, MC4R ag barr, HTR2A ag)
CCCn1c(N)c(Sc2ccc([N+](=O)[O-])cc2)c(=O)n(CCC)c1=O	HTR2A ag 17 | MOR ag counter inactive | m5-HT2A ag conf inactive
COc1ccc(-c2cnc(SCC(=O)Nc3ccc4c(c3)OCO4)n2Cc2ccco2)cc1	none (no result: TMEM16A inh)
O=[N+]([O-])c1ccc(N2CCOCC2)cc1NCc1ccccc1	none
COc1ccccc1N1CCN(S(=O)(=O)c2ccc(-c3ccc(=O)[nH]n3)o2)CC1	none
C=CCN1C(=O)C(O)(CC(=O)c2ccc(N)cc2)c2ccccc21 (centres undefined)	HTR2A ag 23.0 | MOR ag counter inactive | m5-HT2A ag conf inactive
COc1cc(-c2ccc3sc(-c4ccsc4)c(C#CCO)c3c2)cc(OC)c1OC	HTR2A ag 18.2 (no result: TMEM16A inh) | MOR ag counter inactive | m5-HT2A ag conf inactive
O=S(=O)(NOCc1ccc(Cl)cc1)c1ccc(Cl)cc1	HTR2A ag 14.9 | MOR ag counter inactive | m5-HT2A ag conf inactive
CCOc1ccc(CCNC(=O)CS(=O)Cc2nc(-c3ccc(C)cc3)oc2C)cc1 (centres undefined)	none
Cc1ccc(C(=O)NCCNC(=O)CN2CCOCC2)cc1	HTR2A ag 15 | MOR ag counter inactive | m5-HT2A ag conf inactive
CN(C)c1ccc(C(C(=O)NCc2ccccc2)N(Cc2ccco2)C(=O)c2snc(C(N)=O)c2N)cc1 (centres undefined)	HTR2A ag 16.2 (no result: beta cell repl) | MOR ag counter inactive | m5-HT2A ag conf inactive
CC1CCN(c2c(NCC3CCC(C(=O)NCc4ccccc4Cl)CC3)c(=O)c2=O)CC1 (centres undefined)	HTR2A ag 19 | MOR ag counter inactive | m5-HT2A ag conf inactive
CCCCCN(C(=O)CCC(=O)OCCOc1ccccc1Cl)c1c(N)n(CCCC)c(=O)[nH]c1=O	none
Nc1ccc(S(=O)(=O)Nc2ccnn2-c2ccccc2)cc1	HTR2A ag 18.8 | MOR ag counter inactive | m5-HT2A ag conf inactive
COCCCNC(=O)C[C@H]1C[C@H](C(=O)N2CCOCC2)[C@@]2(CCC3CCCC3)c3[nH]c4cc(-c5ccco5)ccc4c3CCN2C1=O	HTR2A ag 15 (no result: ANO1 activ, beta cell repl, TMEM16A inh) | MOR ag counter inactive | m5-HT2A ag conf inactive
O=c1c(CN2CCN(c3cccc(Cl)c3)CC2)coc2c(Cl)cc(Cl)cc12	HTR2A ag 16.4 | MOR ag counter inactive | m5-HT2A ag conf inactive
Cc1ccc(S(=O)(=O)N(CC(=O)O)Cc2ccco2)cc1	none
CCN(CC)C(=O)Nc1ccc(Br)cc1	HTR2A ag 23 | MOR ag counter inactive | m5-HT2A ag conf inactive
COc1ccccc1C(=O)NC(=O)COC(=O)C1(C)CC1(Cl)Cl (centres undefined)	HTR2A ag 18.0 | MOR ag counter inactive | m5-HT2A ag conf inactive
COc1ccc(-n2ncc3c2CC(C)(C)CC3NC(=O)c2cnc(C)cn2)cc1 (centres undefined)	none
CCCCC(=O)N(C)c1c(CC)nc2c(OCC(=O)c3ccc(Cl)cc3Cl)cccn12	none (no result: ANO1 activ, beta cell repl, TMEM16A inh)
CCOC(=O)C(=CNc1ncccc1C)C(=O)OCC	HTR2A ag 23 | MOR ag counter inactive | m5-HT2A ag conf inactive
O=C(O)c1ccccc1NSc1ccccc1[N+](=O)[O-]	none
COc1cc2c(cc1OC)[C@@H]1Cc3cc4c(cc3[C@H](C2)N1C)OCO4	HTR2A ag 17.7 | MOR ag counter inactive | m5-HT2A ag conf inactive
Cc1ccc(S(=O)(=O)N2CCCCC2C(=O)N2CCN(Cc3ccccc3)CC2)cc1 (centres undefined)	none
O=C(Cc1cccc2c(=O)cc(-c3ccccc3)oc12)OCCN1CCOCC1	none (no result: ANO1 activ, MC4R antagonist, beta cell repl, MC4R ag barr, TMEM16A inh)
CCN(CC(=O)NCc1ccc(F)cc1)C(=O)CN1CCN(c2ccc(OC)cc2)CC1	none
COc1ccc(S(=O)(=O)N(C)CC(=O)N2CCCCCC2)cc1	HTR2A ag 36 | MOR ag counter inactive | m5-HT2A ag conf inactive
CCNc1nc(OC)nc(Oc2ccc(=O)n(-c3ccccc3)n2)n1	HTR2A ag 18 | MOR ag counter inactive | m5-HT2A ag conf inactive
Cc1ccc([N+](=O)[O-])cc1S(=O)(=O)Nc1ccc(C(=O)NCC2CCCO2)cc1 (centres undefined)	none (no result: TMEM16A inh)
CC[C@]12c3[nH]c4ccccc4c3CCN1C(=O)C(CC(=O)NCc1cccc(C(F)(F)F)c1)C[C@@H]2C(=O)N1CCN(C(=O)c2ccco2)CC1 (some centres undefined)	HTR2A ag 22 (no result: TMEM16A inh) | MOR ag counter inactive | m5-HT2A ag conf inactive
CC1(C(=O)NS(=O)(=O)c2ccccc2Cl)CCN1C(=O)CCc1cccs1 (centres undefined)	none (no result: ANO1 activ, beta cell repl, TMEM16A inh)
O=C(CNc1cccc(S(=O)(=O)N2CCCC2)c1)Nc1ccc(F)c(F)c1	none
